Source: PubChem
PG9 binder – small molecules binding HIV-1 gp120 antibody PG9. TR-FRET gp120-PG9 antibody binding. AID 624416. inhibition, % at 6.7 µM. hit rate 0.43% among 360,000; in the data active = inhibition above about 8.5%
VLA-4 inh – inhibition in a human VLA-4 binding assay; hit rate 0.2% among 330,000; VLA-4 expressing cells, ligand binding flow cytometry; inhibition, % (about 7 µM as worked out from the volumes in the protocol); P13612; in the data active = inhibition above about 50%
Target sequence (P13612 whole entry, looked up): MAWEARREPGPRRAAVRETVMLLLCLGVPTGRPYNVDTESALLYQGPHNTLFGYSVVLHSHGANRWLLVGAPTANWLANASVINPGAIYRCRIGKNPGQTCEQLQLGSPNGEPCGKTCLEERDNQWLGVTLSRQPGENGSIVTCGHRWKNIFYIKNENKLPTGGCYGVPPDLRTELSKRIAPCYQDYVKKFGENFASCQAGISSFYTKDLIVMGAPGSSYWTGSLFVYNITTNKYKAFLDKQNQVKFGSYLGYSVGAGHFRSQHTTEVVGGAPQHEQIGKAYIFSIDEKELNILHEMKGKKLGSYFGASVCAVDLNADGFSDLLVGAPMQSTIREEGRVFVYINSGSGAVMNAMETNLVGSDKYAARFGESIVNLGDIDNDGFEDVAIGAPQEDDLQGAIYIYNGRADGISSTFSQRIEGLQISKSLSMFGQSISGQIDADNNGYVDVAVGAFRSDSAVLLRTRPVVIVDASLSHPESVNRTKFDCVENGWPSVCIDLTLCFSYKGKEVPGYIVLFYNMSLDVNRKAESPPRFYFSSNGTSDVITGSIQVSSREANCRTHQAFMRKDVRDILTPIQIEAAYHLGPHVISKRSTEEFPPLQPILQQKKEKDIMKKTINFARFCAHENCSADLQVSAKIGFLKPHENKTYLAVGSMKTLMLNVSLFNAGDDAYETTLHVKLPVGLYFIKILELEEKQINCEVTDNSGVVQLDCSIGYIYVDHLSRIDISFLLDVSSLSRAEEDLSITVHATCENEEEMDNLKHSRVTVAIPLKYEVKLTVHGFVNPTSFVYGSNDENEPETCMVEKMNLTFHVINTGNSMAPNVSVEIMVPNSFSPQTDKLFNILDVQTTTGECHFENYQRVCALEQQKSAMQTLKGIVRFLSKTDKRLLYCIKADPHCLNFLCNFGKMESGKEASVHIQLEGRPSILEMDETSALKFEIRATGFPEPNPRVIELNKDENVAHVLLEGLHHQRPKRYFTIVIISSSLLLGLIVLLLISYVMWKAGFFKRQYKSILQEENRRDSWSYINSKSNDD
NR2E3 ag-1 – human photoreceptor-specific nuclear receptor agonism | Q9Y5X4 | inhibition of corepressor binding, % at 3.98 µM | hit rate 0.35% among 360,000 | CHO-S Gal4-NCOR/VP16-NR2E3 two-hybrid, luciferase;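 active = inhibition above the mean of all tested compounds plus 3 SD, cut at about 70% in these data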;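 also: higher means lower luciferase signal from less NR2E3 corepressor binding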
Rev-erbA mod – Rev-erb alpha (human) modulation; Rev-erbα–FITC-DNA binding, fluorescence polarization, 90 min; activity, % at 10 µM; hit rate 0.79% among 370,000;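 active = activity above about 14%, limit read from the data; passing the limit was not always enough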
NR2E3 ag-2 – agonists of human nuclear receptor NR2E3; Q9Y5X4; hit rate 0.12% among 320,000; GST-NR2E3/biotin-RetCOR TR-FRET, 1536-well; inhibition of corepressor binding, % at 4.78 µM;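 active = percent inhibition above the cutoff of mean plus 3 SD of all tested compounds, set per screening campaign, cut at about 20% in these data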
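Material: NR2E3–RetCOR corepressor complex / Incubation: Compound–protein incubation for 5 h at 4 °C / Dosing: compound at 4.8 µM, single dose / Detection: time-resolved FRET / Benchmarks: high control biotin, low control 0.6% DMSO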
NR1D1 mod conf – confirmation of modulators of human Rev-erb alpha DNA binding. Rev-erb alpha FITC-DNA binding, fluorescence polarization, 90 min. hit rate 61% among 3,000. AID 1259319. shares compounds with Rev-erbA mod. activation, % at 25 µM;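 active = activation at or above a set limit, or at least 3 SD above the negative control mean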
RORg counter – affects RORgamma DNA binding in a Rev-erb alpha counter-screen; purified RORgamma protein-FITC-DNA binding, fluorescence polarization; AID 1259320; shares compounds with Rev-erbA mod; hit rate 8% among 910; IC50, µM;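 active = Compounds whose fitted half-maximal concentration for disrupting protein-DNA binding is below 10 micromolar; the record names Rev-erb in its text, so the target is in doubt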
A number is an active result; i = inactive; nt = no result given. An excerpt weighted towards active compounds, which were near 1.6% of everything screened.

SMILES	PG9 binder	VLA-4 inh	NR2E3 ag-1	Rev-erbA mod	NR2E3 ag-2	NR1D1 mod conf	others
O=[N+]([O-])c1cc([N+](=O)[O-])c(Oc2cccnc2Br)cc1NN1CCCCC1	i	i	i	16	i	i
Cc1cc(C)c2c(n1)nn1c(N3CCN(c4ccccc4C)CC3)cc(C)nc21	i	i	i	71	i	26
CCN1C(=O)c2cccc3c(N)ccc(c23)C1=O	i	i	i	240.0	i	245.9	RORg counter=5.26
COC(=O)c1cc2c(c3c4cc(C)ccc4n(S(=O)(=O)c4ccc(C)cc4)c13)C(=O)N(Cc1ccc(N(C)C)cc1)C2	i	nt	nt	i	nt	nt
Cc1cc(C)c2cc(C#N)c(SCC(=O)Nc3cc(C)on3)nc2c1	i	i	i	104.8	i	48.8	RORg counter=i
CC(C)C[C@@H]1COc2cc(Br)ccc2S(=O)(=O)N1Cc1cn(CCC2OCCO2)nn1	nt	nt	nt	i	nt	nt
COc1ccc(Cn2ccc3ccc(-c4ccc5ccn(C(=O)c6cccc(OC)c6)c5c4)cc32)cc1	nt	nt	nt	38	nt	71	RORg counter=i
CC(C)CNS(=O)(=O)c1cc(C(=O)OCC(=O)N2CCOCC2)c(Cl)cc1Cl	i	i	i	i	i	nt
C=CCn1c(C)cc(C(=O)CSc2ccc(NC(C)=O)cc2)c1C	i	i	i	i	i	nt
CC(C)c1ccc(C(=O)Nc2cc(Cl)ccc2C(=O)O)cc1	nt	nt	nt	i	nt	nt
NS(=O)(=O)c1cc(C(=O)OCC(=O)Nc2ccccc2[N+](=O)[O-])ccc1Cl	i	i	i	i	i	nt
CCOC(=O)c1sc(NC(=O)CC)nc1C	i	i	i	i	i	nt
CC(=O)C1(C(=O)NC2CCCC2)CC(c2ccccn2)=NO1 (stereo not drawn)	nt	nt	nt	i	nt	nt
COC(=O)c1ccsc1NC(=O)c1ccc2c(c1)OCCO2	i	i	i	i	i	nt
Cc1cc(C)c(C#N)c(SCC(=O)Nc2cc(C)on2)n1	i	i	i	i	nt	nt
COCCn1c(=NC(=O)c2ccc3c(c2)OCCO3)sc2cc(S(N)(=O)=O)ccc21	i	i	i	29	i	38	RORg counter=i
Cc1cc2c(=O)oc(-c3ccc(Br)cc3)nc2s1	i	i	i	31.0	i	i
COc1ccc(-n2c(COc3ccc(Cl)cc3)nnc2SCC(=O)c2ccc(-c3ccccc3)cc2)cc1	nt	nt	nt	22	nt	i
CC(C)C(=O)N1CCN(c2ccccc2NC(=S)NC(=O)Cc2ccccc2)CC1	i	i	i	17.2	i	i
NC(=O)C1(C(N)=O)OC1c1ccc(Cl)c(Cl)c1 (stereo not drawn)	i	i	i	i	i	nt
Cc1ccc(-n2nc3ccc(NC(=O)c4cccc([N+](=O)[O-])c4C)cc3n2)cc1	i	i	i	26	i	i
COC(=O)C1=C(C)N(Cc2ccccc2C(F)(F)F)C(=NCc2cccc(C(F)(F)F)c2)NC1CCc1ccccc1 (stereo not drawn)	i	nt	nt	i	nt	nt
Cn1c(SCC(=O)c2ccc3c(c2)NC(=O)CO3)nc2ccccc21	i	i	i	36	i	24
CCCCCCn1cc(C(=O)O)c(=O)c2cc(F)c(N3CCN(C(=O)OCC)CC3)cc21	i	i	i	31	i	i
C[C@H]1[C@@H](OC(=O)N2CCN(c3ccccc3)CC2)CC[C@@]23CCCN2C(=O)CCC[C@@H]13	nt	nt	nt	i	nt	nt
SMILES	PG9 binder	VLA-4 inh	NR2E3 ag-1	Rev-erbA mod	NR2E3 ag-2	NR1D1 mod conf	others
COc1ccccc1Nc1nc2cc(C)ccc2cc1C#N	i	i	i	95.7	i	i
Cc1ccc(NC(=O)Cn2nnc(-c3ccccc3F)n2)c(C)c1	nt	nt	nt	i	nt	nt
COC(=O)[C@]12C[C@H](CC(=O)N3CCC(c4ccccc4)CC3)C(=O)N(CCC3=CCCCC3)C1=C[C@H](C(C)(C)C)O[C@@H]2C	i	nt	nt	i	nt	nt
Cc1nn(C)cc1NC(=O)C[C@H]1CC[C@H]2[C@@H](COc3ccc(NC(=O)Nc4ccccc4)cc3C(=O)N2C)O1	nt	nt	nt	42.4	nt	21.2
N/C(=N/OC(=O)c1ccccc1Cl)c1ncc([N+](=O)[O-])s1	i	i	i	i	i	nt
COc1ccc(-c2ccc(C#N)c(SCC(=O)NCCc3ccccc3)n2)cc1OC	nt	i	i	nt	i	nt
COc1ccc(OC)c(NC(=O)c2nnn(CCc3ccccc3)c2N)c1	i	i	i	i	i	nt
O=C(CCl)N1c2ccccc2Oc2ccc3ccccc3c21	i	nt	i	15	nt	i
COc1ccccc1-n1cc(-c2ccc(Br)cc2)[nH]c1=S	i	i	i	i	i	nt
Cc1cc(C)c(S(=O)(=O)N2CCc3ccccc32)c(C)c1	i	i	i	i	i	nt
Cn1cnnc1SCC(=O)NC1CCCCCC1	i	i	i	i	i	nt
O=C(Cc1cccc2ccccc12)NN=Cc1ccc2c(c1)CCC2	i	nt	i	i	nt	nt
CC(=O)c1cc2c(cc1N/C(=N/S(=O)(=O)c1ccc(C)cc1)c1ccc(Cl)cc1)OCO2	i	i	i	91.8	i	57.3	RORg counter=i
CN1C(=O)c2cc(NC(=O)Nc3ccccc3)ccc2OC[C@H]2O[C@@H](CC(=O)NC3CCC3)CC[C@@H]21	nt	nt	nt	49.5	nt	29.2	RORg counter=i
COC(=O)c1ccc(Cn2ccc3ccc(-c4ccc5ccn(C(=O)c6cccc(OC)c6)c5c4)cc32)cc1	nt	nt	nt	40	nt	52	RORg counter=i
COc1ccc(NC(=O)CSc2nc3sc(C)cc3c(=O)n2C)cc1	i	i	i	i	i	nt
N#CCc1ccc(OC[C@@H](O)CN2CCC(C(O)(c3ccccc3)c3ccccc3)CC2)cc1	nt	nt	nt	i	nt	nt
O=C1c2ccccc2C(Nc2ccc(S(=O)(=O)N3CCOCC3)cc2)N1c1cccnc1 (stereo not drawn)	i	i	i	i	i	nt
O=S(=O)(c1ccccc1F)N1CCC(c2nc3ccccc3o2)CC1	nt	nt	nt	i	nt	nt
Cc1ccc(N2C(=O)c3cccc4c(N)ccc(c34)C2=O)c2cccnc12	i	i	i	125.7	i	131.2
Cc1cccc(CCNc2nc3ccccc3n3nnnc23)c1	i	i	i	44	i	i
COC(=O)c1ccsc1NC(=O)c1ccc(Cl)s1	i	i	i	20	i	i
Cc1cccc(CCNC(=O)c2ccc(Sc3ccccc3Cl)c([N+](=O)[O-])c2)c1	nt	nt	nt	i	nt	nt
O=C(/C=C\Nc1ccc(Cl)cn1)c1ccc(Br)cc1	i	i	i	67	i	i
CCCc1cc(=O)oc2cc(C)cc(OC(C)C(=O)NCc3ccncc3)c12 (stereo not drawn)	i	i	i	23	i	21
COc1ccc(C2CC(=O)C(c3cccc(C)c3)=CN2Cc2ccccc2)cc1 (stereo not drawn)	i	nt	nt	i	nt	nt
COCc1cc(=O)n2[nH]cc(-c3ccccc3)c2n1	i	i	i	i	i	nt
CCc1c(C(=O)Nc2ccc(OC)cc2)[nH]c(C)c1C(C)=O	i	i	i	i	i	nt
O=C(Nc1ccc(F)cc1)OCc1cn(Cc2ccc(F)c(F)c2)nn1	nt	nt	nt	i	nt	nt
